Reference: article PMC7004521 (Cancer Science, 2019)

Columns and labels:
[1] = Plasma pharmacokinetics; format: in vivo, human
In short: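 Capsules (100–600 mg bid) or tablets (400 mg bid) were given orally. In escalation, plasma was drawn pre-dose and at 0.5, 1, 2, 4, 6 and 8 h on cycle 1 days 1 and 15, plus pre-dose on C1D2, C1D16, C2D1 and C3D1. In expansion, non-NSCLC patients had the C1D15 profile plus pre-dose samples. Analysis was validated LC-MS/MS (LLOQ 1 ng/mL) with noncompartmental parameters.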

[2] = test system: p‐MET; experiment: p‐MET immunohistochemistry in paired tumor biopsies; format: in vivo, human; settings: 450 mg bid capsule, cycle 1 day 15, one advanced CRC patient
[3] = End of treatment / discontinuation reasons; format: in vivo, human; settings: dose‐expansion part, six of 38 patients
[4] = test system: MET‐dependent tumors; settings: tolerable doses; animal models incl. NSCLC, HCC, GBM; cited from earlier work
[5] = test system: c‐MET phosphorylation; settings: read-out: EC90 (90% inhibition of c‐MET phosphorylation); total concentration; c‐MET‐dependent mouse tumor models; cited from earlier work

SMILES: CNC(=O)c1ccc(-c2cnc3ncc(Cc4ccc5ncccc5c4)n3n2)cc1F [capmatinib]
- drug accumulation following multiple doses ([1]; 400 mg bid tablets): Limited drug accumulation
- Racc (accumulation ratio), Mean (SD) ([1]; Cycle 1 Day 15, 100 mg bid n=3): 1.54 (0.786)
- Racc (accumulation ratio), Mean (SD) ([1]; Cycle 1 Day 15, 200 mg bid n=5): 1.36 (0.869)
- Racc (accumulation ratio), Mean (SD) ([1]; Cycle 1 Day 15, 250 mg bid n=3): 1.08 (0.443)
- Racc (accumulation ratio), Mean (SD) ([1]; Cycle 1 Day 15, 350 mg bid n=3): 1.38 (0.614)
- Racc (accumulation ratio), Mean (SD) ([1]; Cycle 1 Day 15, 400 mg bid tablet n=5): 1.09 (0.408)
- Racc (accumulation ratio), Mean (SD) ([1]; Cycle 1 Day 15, 450 mg bid n=5): 2.36 (1.75)
- Racc (accumulation ratio), Mean (SD) ([1]; Cycle 1 Day 15, 600 mg bid n=15): 2.07 (0.848)
- drug accumulation ratio following multiple doses ([1]; capsules): one‐ to twofold
- drug accumulation following multiple doses ([1]; capsules 450 and 600 mg bid): ca. twofold
- dose proportionality of steady‐state AUCtau and Cmax ([1]; capsules, 100 to 600 mg bid): generally dose proportional
- mean exposure, tablet 400 mg bid versus capsules 600 mg bid ([1]; steady state): comparable mean exposure
- Cmax, Mean (SD) ([1]; steady state, Cycle 1 Day 15, 200 mg bid n=5): 2500 (856) ng/mL
- Tmax, Median ([1]; steady state, Cycle 1 Day 15, 250 mg bid n=3): 1.00 h
- Tmax, Median ([1]; steady state, Cycle 1 Day 15, 400 mg bid tablet n=8): 2.02 h
- p‐MET H‐score (IHC) on treatment [2]: 2
- patients discontinued as a result of AE [3]: 16%
- effect on MET‐dependent tumors [4]: regression of MET‐dependent tumors
- EC90 [5]: ~71 nM
